According to ChEMBL document CHEMBL1155347, “Synthesis and antimicrobial activities of novel quinoline derivatives carrying 1,2,4-triazole moiety” (2009):
Converted amounts (≈) assume the structure as drawn.

How the values were obtained:
Assay type in all cases: functional
Aspergillus fumigatus [1] = assay: Antifungal activity against Aspergillus fumigatus NCIM 902 at MIC after 3 to 4 days by agar well diffusion method
How it was run: (§1)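 Sabouraud agar (peptone, D-glucose, agar; pH 5.7) seeded with spore suspension made by transferring a loopful of fungus to 3 mL normal saline. Excess decanted, plates dried 1 h at 37 °C. Compounds in DMSO at MIC added to punched wells; DMSO control. Triplicate plates kept 3–4 days at 37 °C.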

Staphylococcus aureus [2] = assay: Antibacterial activity against Staphylococcus aureus ATCC 25923 after 16 to 18 hrs by serial plate dilution method
How it was run: (§2)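 Drug serially diluted in Mueller–Hinton broth in tubes, adjusted to pH 5.0 with phosphate buffer. Inoculated with standardized bacterial suspension and incubated 16–18 h at 37 °C. MIC taken as lowest concentration with no visible growth.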

Escherichia coli [3] = assay: Antibacterial activity against Escherichia coli ATCC 25922 after 16 to 18 hrs by serial plate dilution method; how it was run: as §2
Pseudomonas aeruginosa [4] = assay: Antibacterial activity against Pseudomonas aeruginosa ATCC 27853 after 16 to 18 hrs by serial plate dilution method; how it was run: as §2
Klebsiella pneumoniae [5] = assay: Antibacterial activity against recultured Klebsiella pneumoniae after 16 to 18 hrs by serial plate dilution method; how it was run: as §2
Staphylococcus aureus [6] = assay: Antibacterial activity against Staphylococcus aureus ATCC 25923 at MIC after 3 to 4 days by agar well diffusion method
Escherichia coli [7] = assay: Antibacterial activity against Escherichia coli ATCC 25922 at MIC after 3 to 4 days by agar well diffusion method
Pseudomonas aeruginosa [8] = assay: Antibacterial activity against Pseudomonas aeruginosa ATCC 27853 at MIC after 3 to 4 days by agar well diffusion method
Klebsiella pneumoniae [9] = assay: Antibacterial activity against recultured Klebsiella pneumoniae at MIC after 3 to 4 days by agar well diffusion method
Talaromyces marneffei [10] = assay: Antifungal activity against recultured Penicillium marneffei by serial plate dilution method
[11] = test system: Trichophyton mentagrophytes; assay: Antifungal activity against recultured Trichophyton mentagrophytes by serial plate dilution method
Aspergillus flavus [12] = assay: Antifungal activity against Aspergillus flavus NCIM 524 by serial plate dilution method
Aspergillus fumigatus [13] = assay: Antifungal activity against Aspergillus fumigatus NCIM 902 by serial plate dilution method
Talaromyces marneffei [14] = assay: Antifungal activity against recultured Penicillium marneffei at MIC after 3 to 4 days by agar well diffusion method; how it was run: as §1
[15] = test system: Trichophyton mentagrophytes; assay: Antifungal activity against recultured Trichophyton mentagrophytes at MIC after 3 to 4 days by agar well diffusion method; how it was run: as §1
Aspergillus flavus [16] = assay: Antifungal activity against Aspergillus flavus NCIM 524 at MIC after 3 to 4 days by agar well diffusion method; how it was run: as §1

Structure (SMILES) | inhibition zone (IZ) (Aspergillus fumigatus [1]) | MIC (Staphylococcus aureus [2]) | MIC (Escherichia coli [3]) | MIC (Pseudomonas aeruginosa [4]) | MIC (Klebsiella pneumoniae [5]) | inhibition zone (IZ) (Staphylococcus aureus [6]) | inhibition zone (IZ) (Escherichia coli [7]) | inhibition zone (IZ) (Pseudomonas aeruginosa [8]) | inhibition zone (IZ) (Klebsiella pneumoniae [9]) | MIC (Talaromyces marneffei [10]) | MIC [11] | MIC (Aspergillus flavus [12]) | MIC (Aspergillus fumigatus [13]) | inhibition zone (IZ) (Talaromyces marneffei [14]) | inhibition zone (IZ) [15] | inhibition zone (IZ) (Aspergillus flavus [16])
CCN1CCN(c2c(-c3nnc(S)n3CCOC)cnc3c(C(F)(F)F)cccc23)CC1 | <10 mm | 50 µg/mL (≈ 107 µM) | 6.25 µg/mL (≈ 13.4 µM) | 50 µg/mL (≈ 107 µM) | 50 µg/mL (≈ 107 µM) | <10 mm | 20 mm | <10 mm | <10 mm | 50 µg/mL (≈ 107 µM) | 6.25 µg/mL (≈ 13.4 µM) | 50 µg/mL (≈ 107 µM) | 50 µg/mL (≈ 107 µM) | <10 mm | 20 mm | <10 mm
FC(F)(F)c1cccc2c(N3CCN(C4CCCCC4)CC3)c(-c3nnc(S)n3-c3ccccc3)cnc12 | <10 mm | 50 µg/mL (≈ 92.8 µM) | 6.25 µg/mL (≈ 11.6 µM) | 50 µg/mL (≈ 92.8 µM) | 50 µg/mL (≈ 92.8 µM) | <10 mm | 20 mm | <10 mm | <10 mm | 50 µg/mL (≈ 92.8 µM) | 50 µg/mL (≈ 92.8 µM) | 50 µg/mL (≈ 92.8 µM) | 50 µg/mL (≈ 92.8 µM) | <10 mm | <10 mm | <10 mm
CC(C)N1CCN(c2c(-c3nnc(S)n3-c3ccccc3)cnc3c(C(F)(F)F)cccc23)CC1 | <10 mm | 50 µg/mL (≈ 100 µM) | 6.25 µg/mL (≈ 12.5 µM) | 50 µg/mL (≈ 100 µM) | 50 µg/mL (≈ 100 µM) | <10 mm | 20 mm | <10 mm | <10 mm | 50 µg/mL (≈ 100 µM) | 50 µg/mL (≈ 100 µM) | 50 µg/mL (≈ 100 µM) | 50 µg/mL (≈ 100 µM) | <10 mm | <10 mm | <10 mm
COCCn1c(S)nnc1-c1cnc2c(C(F)(F)F)cccc2c1N1CCOCC1 | 16 mm | 6.25 µg/mL (≈ 14.2 µM) | 6.25 µg/mL (≈ 14.2 µM) | 6.25 µg/mL (≈ 14.2 µM) | 6.25 µg/mL (≈ 14.2 µM) | 16 mm | 20 mm | 16 mm | 16 mm | 6.25 µg/mL (≈ 14.2 µM) | 6.25 µg/mL (≈ 14.2 µM) | 6.25 µg/mL (≈ 14.2 µM) | 6.25 µg/mL (≈ 14.2 µM) | 16 mm | 20 mm | 16 mm
FC(F)(F)c1cccc2c(Cl)c(-c3nnc(S)n3-c3ccccc3)cnc12 | 16 mm | 6.25 µg/mL (≈ 15.4 µM) | 6.25 µg/mL (≈ 15.4 µM) | 6.25 µg/mL (≈ 15.4 µM) | 6.25 µg/mL (≈ 15.4 µM) | 16 mm | 20 mm | 16 mm | 16 mm | 6.25 µg/mL (≈ 15.4 µM) | 6.25 µg/mL (≈ 15.4 µM) | 6.25 µg/mL (≈ 15.4 µM) | 6.25 µg/mL (≈ 15.4 µM) | 16 mm | 20 mm | 16 mm
NCCN1CCN(c2c(-c3nnc(S)n3Cc3ccccc3)cnc3c(C(F)(F)F)cccc23)CC1 | <10 mm | 50 µg/mL (≈ 97.4 µM) | 6.25 µg/mL (≈ 12.2 µM) | 50 µg/mL (≈ 97.4 µM) | 50 µg/mL (≈ 97.4 µM) | <10 mm | 20 mm | <10 mm | <10 mm | 50 µg/mL (≈ 97.4 µM) | 50 µg/mL (≈ 97.4 µM) | 50 µg/mL (≈ 97.4 µM) | 50 µg/mL (≈ 97.4 µM) | <10 mm | <10 mm | <10 mm
COCCn1c(S)nnc1-c1cnc2c(C(F)(F)F)cccc2c1N1CCN(C2CCCCC2)CC1 | <10 mm | 50 µg/mL (≈ 96 µM) | 6.25 µg/mL (≈ 12 µM) | 50 µg/mL (≈ 96 µM) | 50 µg/mL (≈ 96 µM) | <10 mm | 20 mm | <10 mm | <10 mm | 50 µg/mL (≈ 96 µM) | 6.25 µg/mL (≈ 12 µM) | 50 µg/mL (≈ 96 µM) | 50 µg/mL (≈ 96 µM) | <10 mm | 20 mm | <10 mm
FC(F)(F)c1cccc2c(NC3CC3)c(-c3nnc(S)n3Cc3ccccc3)cnc12 | 16 mm | 6.25 µg/mL (≈ 14.2 µM) | 6.25 µg/mL (≈ 14.2 µM) | 6.25 µg/mL (≈ 14.2 µM) | 6.25 µg/mL (≈ 14.2 µM) | 16 mm | 20 mm | 16 mm | 16 mm | 6.25 µg/mL (≈ 14.2 µM) | 6.25 µg/mL (≈ 14.2 µM) | 6.25 µg/mL (≈ 14.2 µM) | 6.25 µg/mL (≈ 14.2 µM) | 16 mm | 20 mm | 16 mm
FC(F)(F)c1cccc2c(NC3CCCCC3)c(-c3nnc(S)n3Cc3ccccc3)cnc12 | 10 mm | 12.5 µg/mL (≈ 25.8 µM) | 12.5 µg/mL (≈ 25.8 µM) | 12.5 µg/mL (≈ 25.8 µM) | 12.5 µg/mL (≈ 25.8 µM) | 10 mm | 16 mm | 10 mm | 12 mm | 12.5 µg/mL (≈ 25.8 µM) | 12.5 µg/mL (≈ 25.8 µM) | 12.5 µg/mL (≈ 25.8 µM) | 12.5 µg/mL (≈ 25.8 µM) | 10 mm | 16 mm | 10 mm
Oc1c(-c2nnc(S)n2Cc2ccccc2)cnc2c(C(F)(F)F)cccc12 | <10 mm | 50 µg/mL (≈ 124 µM) | 50 µg/mL (≈ 124 µM) | 50 µg/mL (≈ 124 µM) | 50 µg/mL (≈ 124 µM) | <10 mm | <10 mm | <10 mm | <10 mm | 50 µg/mL (≈ 124 µM) | 50 µg/mL (≈ 124 µM) | 50 µg/mL (≈ 124 µM) | 50 µg/mL (≈ 124 µM) | <10 mm | <10 mm | <10 mm
OCCCC1CCN(c2c(-c3nnc(S)n3-c3ccccc3)cnc3c(C(F)(F)F)cccc23)CC1 | <10 mm | 6.25 µg/mL (≈ 12.2 µM) | 12.5 µg/mL (≈ 24.3 µM) | 50 µg/mL (≈ 97.4 µM) | 50 µg/mL (≈ 97.4 µM) | 16 mm | 16 mm | <10 mm | <10 mm | 50 µg/mL (≈ 97.4 µM) | 50 µg/mL (≈ 97.4 µM) | 50 µg/mL (≈ 97.4 µM) | 50 µg/mL (≈ 97.4 µM) | <10 mm | <10 mm | <10 mm
OCCCC1CCN(c2c(-c3nnc(S)n3Cc3ccccc3)cnc3c(C(F)(F)F)cccc23)CC1 | 10 mm | 12.5 µg/mL (≈ 23.7 µM) | 12.5 µg/mL (≈ 23.7 µM) | 12.5 µg/mL (≈ 23.7 µM) | 12.5 µg/mL (≈ 23.7 µM) | 10 mm | 16 mm | 10 mm | 12 mm | 12.5 µg/mL (≈ 23.7 µM) | 12.5 µg/mL (≈ 23.7 µM) | 12.5 µg/mL (≈ 23.7 µM) | 12.5 µg/mL (≈ 23.7 µM) | 10 mm | 16 mm | 10 mm
FC(F)(F)c1cccc2c(NC3CC3)c(-c3nnc(S)n3-c3ccccc3)cnc12 | 16 mm | 6.25 µg/mL (≈ 14.6 µM) | 6.25 µg/mL (≈ 14.6 µM) | 6.25 µg/mL (≈ 14.6 µM) | 6.25 µg/mL (≈ 14.6 µM) | 16 mm | 20 mm | 16 mm | 16 mm | 6.25 µg/mL (≈ 14.6 µM) | 6.25 µg/mL (≈ 14.6 µM) | 6.25 µg/mL (≈ 14.6 µM) | 6.25 µg/mL (≈ 14.6 µM) | 16 mm | 20 mm | 16 mm
FC(F)(F)c1cccc2c(NC3CCCCC3)c(-c3nnc(S)n3-c3ccccc3)cnc12 | 16 mm | 6.25 µg/mL (≈ 13.3 µM) | 6.25 µg/mL (≈ 13.3 µM) | 6.25 µg/mL (≈ 13.3 µM) | 6.25 µg/mL (≈ 13.3 µM) | 16 mm | 20 mm | 16 mm | 16 mm | 6.25 µg/mL (≈ 13.3 µM) | 6.25 µg/mL (≈ 13.3 µM) | 6.25 µg/mL (≈ 13.3 µM) | 6.25 µg/mL (≈ 13.3 µM) | 16 mm | 20 mm | 16 mm
COCCn1c(S)nnc1-c1cnc2c(C(F)(F)F)cccc2c1NCCC(C)(C)C | 16 mm | 50 µg/mL (≈ 110 µM) | 50 µg/mL (≈ 110 µM) | 50 µg/mL (≈ 110 µM) | 50 µg/mL (≈ 110 µM) | <10 mm | <10 mm | <10 mm | <10 mm | 6.25 µg/mL (≈ 13.8 µM) | 6.25 µg/mL (≈ 13.8 µM) | 6.25 µg/mL (≈ 13.8 µM) | 6.25 µg/mL (≈ 13.8 µM) | 16 mm | 20 mm | 16 mm
O=C(O)c1cn(C2CC2)c2cc(N3CCNCC3)c(F)cc2c1=O [CIPROFLOXACIN] | – | – | – | – | 6.25 µg/mL (≈ 18.9 µM) | 22 mm | 30 mm | 25 mm | 23 mm | – | – | – | – | – | – | –
